Reference: ChEMBL document CHEMBL4359902, “Development of novel chromeno[4,3-c]pyrazol-4(2H)-one derivates bearing sulfonylpiperazine as antitumor inhibitors targeting PI3Kα” (Eur J Med Chem, 2019)

Assays:
HCT-116 [1] = test: Antiproliferative activity against human HCT116 cells assessed as reduction in cell viability after 48 hrs by MTT assay; format: functional, cell-based; conditions: HCT-116, 48 h
[2] = Cytotoxicity against human 293T cells; format: cell-based; conditions: HEK-293T cells
[3] = target: Phosphatidylinositol 4,5-bisphosphate 3-kinase catalytic subunit beta isoform (Homo sapiens, UniProt P42338); test: Inhibition of PI3Kbeta (unknown origin) using diC8-PI(4,5)P2 as substrate incubated for 3 hrs in presence of ATP by fluorescence polarization assay
Procedure, shortened: (§1)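 Fluorescence polarization competition assay, 10 μL reactions at pH 7: 2.5 mM MgCl₂, 5 mM HEPES, ATP, 10 mM DTT, 50 ng PI3K isoform, diC8-PI(4,5)P2 substrate. After 3 h at room temperature, reactions were chelator-quenched. Phosphoinositide binding protein and fluorophore-labelled tracer were added, then 1 h dark equilibration and polarization read.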

[4] = target: Phosphatidylinositol 4,5-bisphosphate 3-kinase catalytic subunit alpha isoform (Homo sapiens, UniProt P42336); test: Inhibition of PI3Kalpha (unknown origin) using diC8-PI(4,5)P2 as substrate incubated for 3 hrs in presence of ATP by fluorescence polarization assay; procedure, shortened: as §1
[5] = target: Serine/threonine-protein kinase mTOR (Homo sapiens, UniProt P42345); test: Inhibition of mTOR (unknown origin)
[6] = target: Phosphatidylinositol 4,5-bisphosphate 3-kinase catalytic subunit gamma isoform (Homo sapiens, UniProt P48736); test: Inhibition of PI3Kgamma (unknown origin) using diC8-PI(4,5)P2 as substrate incubated for 3 hrs in presence of ATP by fluorescence polarization assay; procedure, shortened: as §1
[7] = target: T1, Phosphatidylinositol 4,5-bisphosphate 3-kinase catalytic subunit delta isoform (Homo sapiens, UniProt O00329); test: Inhibition of PI3Kdelta (unknown origin) using diC8-PI(4,5)P2 as substrate incubated for 3 hrs in presence of ATP by fluorescence polarization assay; procedure, shortened: as §1
T1 sequence (O00329 whole entry): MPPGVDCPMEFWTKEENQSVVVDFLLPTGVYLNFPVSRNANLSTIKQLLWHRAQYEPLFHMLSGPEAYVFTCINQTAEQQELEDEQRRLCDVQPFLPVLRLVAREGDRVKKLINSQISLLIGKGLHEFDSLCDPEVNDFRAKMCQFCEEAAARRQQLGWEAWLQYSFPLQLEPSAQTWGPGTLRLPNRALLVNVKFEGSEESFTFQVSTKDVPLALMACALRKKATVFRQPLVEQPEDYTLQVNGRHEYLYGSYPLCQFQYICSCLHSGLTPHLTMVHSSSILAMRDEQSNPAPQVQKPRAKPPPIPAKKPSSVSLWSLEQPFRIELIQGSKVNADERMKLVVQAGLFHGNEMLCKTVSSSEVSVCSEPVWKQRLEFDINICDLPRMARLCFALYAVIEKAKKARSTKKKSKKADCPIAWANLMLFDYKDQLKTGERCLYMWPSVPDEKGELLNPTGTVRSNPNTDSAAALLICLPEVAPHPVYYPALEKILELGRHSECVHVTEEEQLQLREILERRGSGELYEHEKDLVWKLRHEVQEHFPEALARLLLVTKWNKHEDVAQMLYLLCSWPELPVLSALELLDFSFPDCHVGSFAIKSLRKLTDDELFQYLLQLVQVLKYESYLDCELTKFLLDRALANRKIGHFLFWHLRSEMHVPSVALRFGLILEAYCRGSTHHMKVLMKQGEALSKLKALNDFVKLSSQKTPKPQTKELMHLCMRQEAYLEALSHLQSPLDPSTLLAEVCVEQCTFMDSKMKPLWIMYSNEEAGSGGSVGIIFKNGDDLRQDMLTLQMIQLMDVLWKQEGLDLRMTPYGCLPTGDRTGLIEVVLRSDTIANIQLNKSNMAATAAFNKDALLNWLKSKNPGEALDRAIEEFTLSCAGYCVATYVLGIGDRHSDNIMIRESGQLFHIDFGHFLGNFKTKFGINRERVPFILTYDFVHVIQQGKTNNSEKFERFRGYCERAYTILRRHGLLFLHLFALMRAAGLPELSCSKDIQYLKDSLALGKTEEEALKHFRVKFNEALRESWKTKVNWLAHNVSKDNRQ

A549 = test: Antiproliferative activity against human A549 cells assessed as reduction in cell viability after 48 hrs by MTT assay; format: functional, cell-based; conditions: A549, 48 h
Huh-7 = test: Antiproliferative activity against human HuH7 cells assessed as reduction in cell viability after 48 hrs by MTT assay; format: functional, cell-based; conditions: Huh-7, 48 h
HL-60 = test: Antiproliferative activity against human HL60 cells assessed as reduction in cell viability after 48 hrs by MTT assay; format: functional, cell-based; conditions: HL-60, 48 h
HCT-116 [8] = test: Antitumour activity against human HCT116 cells xenografted in nude mouse assessed as tumour growth inhibition at 10 mg/kg, ig administered every 3 days for 3 weeks and measured after 3 weeks relative to control; format: functional; conditions: HCT-116, po, read-out: TGI
Procedure, shortened: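 HCT-116 cells (5 × 10^6 per animal) injected into right flank of nude mice; at ~100 mm³ tumours, randomized into groups of 6. Dosed 10 mg/kg in 5% CMC-Na intragastrically every three days for three weeks; vehicle control 5% CMC-Na. Body weight and tumour size recorded every three days, volume = 0.5 × length × width²; tumours excised and weighed at end. Mean ± SD.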

Sequence of Phosphatidylinositol 4,5-bisphosphate 3-kinase catalytic subunit alpha isoform (P42336 whole entry, canonical isoform): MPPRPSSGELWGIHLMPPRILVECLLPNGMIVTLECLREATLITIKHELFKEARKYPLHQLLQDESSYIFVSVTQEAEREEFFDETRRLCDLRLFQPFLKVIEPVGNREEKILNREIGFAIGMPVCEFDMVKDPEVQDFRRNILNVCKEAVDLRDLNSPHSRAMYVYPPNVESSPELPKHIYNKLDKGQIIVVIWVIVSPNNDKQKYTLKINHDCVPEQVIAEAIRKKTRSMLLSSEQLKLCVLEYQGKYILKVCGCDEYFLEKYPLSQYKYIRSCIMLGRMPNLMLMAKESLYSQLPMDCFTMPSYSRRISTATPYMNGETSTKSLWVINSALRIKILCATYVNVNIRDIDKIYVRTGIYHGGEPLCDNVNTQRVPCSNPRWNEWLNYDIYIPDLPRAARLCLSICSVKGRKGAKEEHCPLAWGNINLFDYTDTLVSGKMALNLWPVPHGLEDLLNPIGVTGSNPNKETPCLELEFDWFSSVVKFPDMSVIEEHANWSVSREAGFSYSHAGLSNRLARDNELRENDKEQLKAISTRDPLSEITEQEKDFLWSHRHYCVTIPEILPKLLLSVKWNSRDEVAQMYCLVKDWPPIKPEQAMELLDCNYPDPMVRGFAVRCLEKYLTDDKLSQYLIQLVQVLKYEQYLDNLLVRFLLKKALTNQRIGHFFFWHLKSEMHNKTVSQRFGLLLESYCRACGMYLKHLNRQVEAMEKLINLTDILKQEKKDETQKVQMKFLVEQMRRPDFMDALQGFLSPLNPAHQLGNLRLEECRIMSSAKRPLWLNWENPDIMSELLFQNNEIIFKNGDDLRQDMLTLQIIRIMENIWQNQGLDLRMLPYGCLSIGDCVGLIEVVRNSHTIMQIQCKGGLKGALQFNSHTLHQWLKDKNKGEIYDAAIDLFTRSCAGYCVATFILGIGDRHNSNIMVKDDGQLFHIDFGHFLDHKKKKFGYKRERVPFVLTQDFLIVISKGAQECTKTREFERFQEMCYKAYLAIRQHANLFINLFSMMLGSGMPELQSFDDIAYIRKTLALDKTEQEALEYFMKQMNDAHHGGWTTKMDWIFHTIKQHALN
Sequence of Phosphatidylinositol 4,5-bisphosphate 3-kinase catalytic subunit gamma isoform (P48736 whole entry, canonical isoform): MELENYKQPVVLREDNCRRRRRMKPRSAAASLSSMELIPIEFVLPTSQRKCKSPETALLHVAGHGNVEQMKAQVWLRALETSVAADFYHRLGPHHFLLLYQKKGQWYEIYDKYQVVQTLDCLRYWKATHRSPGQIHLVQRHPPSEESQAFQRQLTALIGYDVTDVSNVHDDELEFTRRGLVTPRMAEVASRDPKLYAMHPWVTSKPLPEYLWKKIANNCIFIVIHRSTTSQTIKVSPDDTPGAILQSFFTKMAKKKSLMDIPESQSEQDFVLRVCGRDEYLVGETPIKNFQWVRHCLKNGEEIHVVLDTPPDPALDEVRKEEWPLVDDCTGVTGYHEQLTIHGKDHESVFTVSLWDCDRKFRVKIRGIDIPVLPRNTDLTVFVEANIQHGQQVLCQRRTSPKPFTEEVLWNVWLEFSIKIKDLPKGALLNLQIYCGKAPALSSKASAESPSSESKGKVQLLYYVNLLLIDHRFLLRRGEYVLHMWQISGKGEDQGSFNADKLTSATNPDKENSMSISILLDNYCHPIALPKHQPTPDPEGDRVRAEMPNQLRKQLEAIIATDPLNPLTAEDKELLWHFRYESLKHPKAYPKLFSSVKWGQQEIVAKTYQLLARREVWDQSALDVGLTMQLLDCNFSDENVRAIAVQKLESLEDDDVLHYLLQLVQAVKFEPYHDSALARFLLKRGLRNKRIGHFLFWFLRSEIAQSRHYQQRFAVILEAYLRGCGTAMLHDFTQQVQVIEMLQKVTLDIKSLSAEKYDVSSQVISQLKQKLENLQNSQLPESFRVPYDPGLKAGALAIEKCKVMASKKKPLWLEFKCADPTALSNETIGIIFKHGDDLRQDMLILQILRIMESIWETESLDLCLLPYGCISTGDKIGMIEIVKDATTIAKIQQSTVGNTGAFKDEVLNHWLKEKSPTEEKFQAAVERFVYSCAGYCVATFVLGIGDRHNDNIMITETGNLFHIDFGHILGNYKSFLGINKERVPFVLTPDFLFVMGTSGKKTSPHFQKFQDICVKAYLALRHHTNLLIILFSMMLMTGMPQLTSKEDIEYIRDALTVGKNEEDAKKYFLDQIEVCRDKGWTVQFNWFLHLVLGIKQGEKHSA
Sequence of Phosphatidylinositol 4,5-bisphosphate 3-kinase catalytic subunit beta isoform (P42338 whole entry, canonical isoform): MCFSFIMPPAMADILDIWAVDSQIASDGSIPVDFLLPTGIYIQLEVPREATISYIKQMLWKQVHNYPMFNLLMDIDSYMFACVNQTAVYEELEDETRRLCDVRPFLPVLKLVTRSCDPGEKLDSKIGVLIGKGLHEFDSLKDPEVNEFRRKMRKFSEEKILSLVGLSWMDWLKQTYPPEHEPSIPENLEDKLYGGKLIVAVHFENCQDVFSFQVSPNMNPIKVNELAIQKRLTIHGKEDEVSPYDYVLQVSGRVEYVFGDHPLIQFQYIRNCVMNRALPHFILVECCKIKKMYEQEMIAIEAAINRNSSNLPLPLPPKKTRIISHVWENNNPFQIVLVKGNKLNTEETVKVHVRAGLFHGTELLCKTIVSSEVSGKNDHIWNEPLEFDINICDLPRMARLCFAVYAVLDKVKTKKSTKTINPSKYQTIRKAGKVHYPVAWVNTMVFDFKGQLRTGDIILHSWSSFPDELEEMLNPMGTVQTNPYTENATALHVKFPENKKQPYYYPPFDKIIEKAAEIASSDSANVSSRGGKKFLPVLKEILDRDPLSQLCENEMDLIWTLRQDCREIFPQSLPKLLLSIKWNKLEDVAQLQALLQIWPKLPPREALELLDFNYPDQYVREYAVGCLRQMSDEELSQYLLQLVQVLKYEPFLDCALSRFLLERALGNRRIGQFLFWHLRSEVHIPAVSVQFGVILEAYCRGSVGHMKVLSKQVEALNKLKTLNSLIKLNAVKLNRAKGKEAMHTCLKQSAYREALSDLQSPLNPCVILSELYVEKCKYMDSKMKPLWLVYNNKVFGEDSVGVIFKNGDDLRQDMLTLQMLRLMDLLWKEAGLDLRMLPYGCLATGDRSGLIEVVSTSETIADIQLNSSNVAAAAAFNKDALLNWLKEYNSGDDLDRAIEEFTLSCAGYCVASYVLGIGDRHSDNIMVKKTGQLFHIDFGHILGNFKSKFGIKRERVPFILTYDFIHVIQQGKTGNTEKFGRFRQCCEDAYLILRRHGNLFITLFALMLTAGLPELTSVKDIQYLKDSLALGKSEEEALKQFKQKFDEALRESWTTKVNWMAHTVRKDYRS

IC50 (HCT-116 [1])	IC50 [3]	IC50 [4]	IC50 [5]	IC50 [6]	IC50 [7]	IC50 (A549)	IC50 (Huh-7)	IC50 (HL-60)	SMILES	CC50 [2]	inhibition in vivo at 10 mg/kg (HCT-116 [8])
2.45 µM	> 10 µM	8.91 µM	9.12 µM	7.51 µM	9.76 µM	5.11 µM	6.44 µM	6.33 µM	O=c1oc2ccccc2c2nn(CN3CCN(S(=O)(=O)c4ccc(F)cc4)CC3)cc12	298 µM	–
0.92 µM	4.14 µM	2.63 µM	> 10 µM	4.01 µM	5.45 µM	2.1 µM	2.82 µM	2.67 µM	O=c1oc2ccccc2c2nn(CN3CCN(S(=O)(=O)c4ccc([N+](=O)[O-])cc4)CC3)cc12	347 µM	–
1.29 µM	> 10 µM	6.18 µM	> 10 µM	9.34 µM	> 10 µM	3.67 µM	3.65 µM	2.01 µM	O=c1oc2ccccc2c2nn(CN3CCN(S(=O)(=O)c4cccc([N+](=O)[O-])c4)CC3)cc12	412 µM	–
0.09 µM	0.41 µM	0.12 µM	7.44 µM	0.14 µM	0.23 µM	0.11 µM	0.3 µM	0.11 µM	Cc1cc(C)c(S(=O)(=O)N2CCN(Cn3cc4c(=O)oc5ccccc5c4n3)CC2)c(C)c1	354 µM	–
0.08 µM	0.21 µM	0.042 µM	> 10 µM	0.11 µM	0.42 µM	0.09 µM	0.14 µM	0.09 µM	CC(C)c1cc(C(C)C)c(S(=O)(=O)N2CCN(Cn3cc4c(=O)oc5ccccc5c4n3)CC2)c(C(C)C)c1	332 µM	–
4.87 µM	9.14 µM	> 10 µM	8.37 µM	8.42 µM	6.15 µM	7.66 µM	7.92 µM	8.23 µM	O=c1oc2ccccc2c2nn(CN3CCN(S(=O)(=O)c4ccccc4[N+](=O)[O-])CC3)cc12	372 µM	–
69.3 µM	–	–	–	–	–	82 µM	79 µM	71.4 µM	O=c1oc2ccccc2c2nn(CN3CCN(S(=O)(=O)C4CC4)CC3)cc12	–	–
7.53 µM	–	–	–	–	–	13.9 µM	11.3 µM	22.1 µM	O=c1oc2ccccc2c2nn(CN3CCN(S(=O)(=O)c4ccccc4)CC3)cc12	–	–
1.89 µM	9.71 µM	8.3 µM	> 10 µM	> 10 µM	9.31 µM	3.09 µM	5.08 µM	4.78 µM	O=c1oc2ccccc2c2nn(CN3CCN(S(=O)(=O)c4ccc(Br)cc4)CC3)cc12	387 µM	–
38 µM	–	–	–	–	–	52.1 µM	48.5 µM	55.1 µM	O=c1oc2ccccc2c2nn(CN3CCN(S(=O)(=O)CCCCl)CC3)cc12	–	–
0.24 µM	–	–	–	–	–	0.38 µM	0.53 µM	0.91 µM	Cn1c(=O)n(-c2ccc(C(C)(C)C#N)cc2)c2c3cc(-c4cnc5ccccc5c4)ccc3ncc21 [DACTOLISIB]	–	–
12.1 µM	–	–	–	–	–	27.4 µM	34 µM	24.5 µM	COc1ccc(S(=O)(=O)N2CCN(Cn3cc4c(=O)oc5ccccc5c4n3)CC2)cc1	–	–
57.6 µM	–	–	–	–	–	79.7 µM	87.6 µM	89.4 µM	CCCS(=O)(=O)N1CCN(Cn2cc3c(=O)oc4ccccc4c3n2)CC1	–	–
11.1 µM	–	–	–	–	–	21.5 µM	28.5 µM	16.9 µM	Cc1ccc(S(=O)(=O)N2CCN(Cn3cc4c(=O)oc5ccccc5c4n3)CC2)cc1	–	–
0.84 µM	5.75 µM	3.84 µM	8.12 µM	2.3 µM	7.51 µM	1.15 µM	2.34 µM	1.1 µM	O=c1oc2ccccc2c2nn(CN3CCN(S(=O)(=O)c4ccc(C(F)(F)F)cc4)CC3)cc12	335 µM	–
87.9 µM	–	–	–	–	–	> 100 µM	> 100 µM	> 100 µM	CCCCS(=O)(=O)N1CCN(Cn2cc3c(=O)oc4ccccc4c3n2)CC1	–	–
> 100 µM	–	–	–	–	–	> 100 µM	> 100 µM	> 100 µM	CCS(=O)(=O)N1CCN(Cn2cc3c(=O)oc4ccccc4c3n2)CC1	–	–
45.8 µM	–	–	–	–	–	68.7 µM	62.9 µM	78.6 µM	O=c1oc2ccccc2c2nn(CN3CCN(S(=O)(=O)CCCl)CC3)cc12	–	–
> 100 µM	–	–	–	–	–	> 100 µM	> 100 µM	> 100 µM	O=c1oc2ccccc2c2nn(CN3CCN(S(=O)(=O)C(F)(F)F)CC3)cc12	–	–
–	–	–	> 10 µM	–	–	–	–	–	O=c1cc(N2CCOCC2)oc2c(-c3ccccc3)cccc12 [LY-294002]	–	35.2%
> 100 µM	–	–	–	–	–	> 100 µM	97.1 µM	> 100 µM	CS(=O)(=O)N1CCN(Cn2cc3c(=O)oc4ccccc4c3n2)CC1	–	–
0.47 µM	2.65 µM	0.95 µM	> 10 µM	1.32 µM	0.75 µM	0.74 µM	0.9 µM	0.84 µM	CC(C)(C)c1ccc(S(=O)(=O)N2CCN(Cn3cc4c(=O)oc5ccccc5c4n3)CC2)cc1	231 µM	–
0.81 µM	2.19 µM	1.55 µM	> 10 µM	2.65 µM	4.72 µM	1.21 µM	1.61 µM	0.64 µM	O=c1oc2ccccc2c2nn(CN3CCN(S(=O)(=O)c4ccc(Cl)cc4)CC3)cc12	278 µM	–
0.13 µM	0.85 µM	0.3 µM	> 10 µM	0.81 µM	1.42 µM	0.48 µM	0.66 µM	0.22 µM	Cc1ccc(C)c(S(=O)(=O)N2CCN(Cn3cc4c(=O)oc5ccccc5c4n3)CC2)c1	397 µM	–
